ChEMBL document CHEMBL4689842, “EUbOPEN Chemogenomics Library wave 1” (2021)
Where “and” joins values, the source holds several entries; their conditions need not be identical. Identical values can stand only once.

Tested on: HEK-293T
Assay: Multiplex assay against HEK293T;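 on Population Tubulin-Different-Phenotype (%): share of the cells with healthy nuclei that show this phenotype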
Type: toxicity, cell-based
Conditions: human
In short: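 With compound added, live cells were imaged on a CQ1 microscope at 37°C and 5% CO2; staining with Hoechst33342, BioTracker Green Microtubule Cytoskeleton Dye, MitoTracker Red and Annexin V Alexa Fluor 680 had been done at seeding. The CellPathfinder machine-learning gating scheme split cells into Hoechst high-intensity objects or normal cells, normal cells into healthy, pyknosed or fragmented nuclei, and pyknosed cells into mitotic or apoptotic. The tubulin, mitochondrial-mass and membrane-permeability phenotypes are per cents of healthy-nucleus cells.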

[1] = 12 h, 1 µM, compound concentration 1 uM, replicate 1
[2] = 12 h, 1 µM, compound concentration 1 uM, replicate 2
[3] = 12 h, 10 µM, compound concentration 10 uM, replicate 1
[4] = 12 h, 10 µM, compound concentration 10 uM, replicate 2
[5] = 24 h, 1 µM, compound concentration 1 uM, replicate 1
[6] = 24 h, 1 µM, compound concentration 1 uM, replicate 2
[7] = 24 h, 10 µM, compound concentration 10 uM, replicate 1
[8] = 24 h, 10 µM, compound concentration 10 uM, replicate 2
[9] = 48 h, 1 µM, compound concentration 1 uM, replicate 1
[10] = 48 h, 1 µM, compound concentration 1 uM, replicate 2
[11] = 48 h, 10 µM, compound concentration 10 uM, replicate 1
[12] = 48 h, 10 µM, compound concentration 10 uM, replicate 2

CC1=C(C(=O)Nc2cc3cn[nH]c3cc2F)C(c2ccc(C(F)(F)F)cc2)CC(=O)N1 (configuration not stated)
Population Apoptotic (%) [1]: 47% | Population Fragmented Nuclei (%) [1]: 13% | Population Healthy Nuclei (%) [1]: 43% | Population Hoechst High Intensity Objects (%) [1]: 7% | Population Membrane Permeable-Phenotype (%) [1]: 3% | Population Mitochondria Different-Phenotype (%) [1]: 63% | Population Mitotic Cells (%) [1]: 52% | Population Normal (%) [1]: 92% | Population Pyknosed Nuclei (%) [1]: 42% | Population Tubulin-Different-Phenotype (%) [1]: 29% | Total Cell Count [1]: 402 | Population Apoptotic (%) [2]: 6% | Population Fragmented Nuclei (%) [2]: 12% | Population Healthy Nuclei (%) [2]: 46% | Population Hoechst High Intensity Objects (%) [2]: 2% | Population Membrane Permeable-Phenotype (%) [2]: 12% | Population Mitochondria Different-Phenotype (%) [2]: 12% | Population Mitotic Cells (%) [2]: 93% | Population Normal (%) [2]: 97% | Population Pyknosed Nuclei (%) [2]: 40% | Population Tubulin-Different-Phenotype (%) [2]: 14% | Total Cell Count [2]: 235 | Population Apoptotic (%) [3]: 38% | Population Fragmented Nuclei (%) [3]: 12% | Population Healthy Nuclei (%) [3]: 41% | Population Hoechst High Intensity Objects (%) [3]: 10% | Population Membrane Permeable-Phenotype (%) [3]: 5% | Population Mitochondria Different-Phenotype (%) [3]: 64% | Population Mitotic Cells (%) [3]: 61% | Population Normal (%) [3]: 89% | Population Pyknosed Nuclei (%) [3]: 45% | Population Tubulin-Different-Phenotype (%) [3]: 36% | Total Cell Count [3]: 236 | Population Apoptotic (%) [4]: 16% | Population Fragmented Nuclei (%) [4]: 10% | Population Healthy Nuclei (%) [4]: 37% | Population Hoechst High Intensity Objects (%) [4]: 5% | Population Membrane Permeable-Phenotype (%) [4]: 11% | Population Mitochondria Different-Phenotype (%) [4]: 24% | Population Mitotic Cells (%) [4]: 83% | Population Normal (%) [4]: 95% | Population Pyknosed Nuclei (%) [4]: 52% | Population Tubulin-Different-Phenotype (%) [4]: 34% | Total Cell Count [4]: 240 | Population Apoptotic (%) [5]: 41% | Population Fragmented Nuclei (%) [5]: 11% | Population Healthy Nuclei (%) [5]: 41% | Population Hoechst High Intensity Objects (%) [5]: 12% | Population Membrane Permeable-Phenotype (%) [5]: 3% | Population Mitochondria Different-Phenotype (%) [5]: 46% | Population Mitotic Cells (%) [5]: 58% | Population Normal (%) [5]: 87% | Population Pyknosed Nuclei (%) [5]: 47% | Population Tubulin-Different-Phenotype (%) [5]: 29% | Total Cell Count [5]: 443 | Population Apoptotic (%) [6]: 12% | Population Healthy Nuclei (%) [6]: 63% | Population Hoechst High Intensity Objects (%) [6]: 1% | Population Membrane Permeable-Phenotype (%) [6]: 14% | Population Mitochondria Different-Phenotype (%) [6]: 8% | Population Mitotic Cells (%) [6]: 87% | Population Normal (%) [6]: 98% | Population Pyknosed Nuclei (%) [6]: 25% | Population Tubulin-Different-Phenotype (%) [6]: 17% | Total Cell Count [6]: 274 | Population Apoptotic (%) [7]: 42% | Population Fragmented Nuclei (%) [7]: 15% | Population Healthy Nuclei (%) [7]: 41% | Population Hoechst High Intensity Objects (%) [7]: 10% | Population Membrane Permeable-Phenotype (%) [7]: 6% | Population Mitochondria Different-Phenotype (%) [7]: 61% | Population Mitotic Cells (%) [7]: 57% | Population Normal (%) [7]: 89% | Population Pyknosed Nuclei (%) [7]: 42% | Population Tubulin-Different-Phenotype (%) [7]: 41% | Total Cell Count [7]: 229 | Population Apoptotic (%) [8]: 26% | Population Fragmented Nuclei (%) [8]: 11% | Population Healthy Nuclei (%) [8]: 61% | Population Hoechst High Intensity Objects (%) [8]: 2% | Population Membrane Permeable-Phenotype (%) [8]: 12% | Population Mitochondria Different-Phenotype (%) [8]: 26% | Population Mitotic Cells (%) [8]: 73% | Population Normal (%) [8]: 97% | Population Pyknosed Nuclei (%) [8]: 26% | Population Tubulin-Different-Phenotype (%) [8]: 47% | Total Cell Count [8]: 258 | Population Apoptotic (%) [9]: 29% | Population Fragmented Nuclei (%) [9]: 18% | Population Healthy Nuclei (%) [9]: 47% | Population Hoechst High Intensity Objects (%) [9]: 10% | Population Membrane Permeable-Phenotype (%) [9]: 6% | Population Mitochondria Different-Phenotype (%) [9]: 23% | Population Mitotic Cells (%) [9]: 70% | Population Normal (%) [9]: 89% | Population Pyknosed Nuclei (%) [9]: 34% | Population Tubulin-Different-Phenotype (%) [9]: 22% | Total Cell Count [9]: 530 | Population Apoptotic (%) [10]: 5% | Population Fragmented Nuclei (%) [10]: 10% | Population Healthy Nuclei (%) [10]: 77% | Population Hoechst High Intensity Objects (%) [10]: 2% | Population Membrane Permeable-Phenotype (%) [10]: 8% | Population Mitochondria Different-Phenotype (%) [10]: 3% | Population Mitotic Cells (%) [10]: 94% | Population Normal (%) [10]: 97% | Population Pyknosed Nuclei (%) [10]: 11% | Population Tubulin-Different-Phenotype (%) [10]: 15% | Total Cell Count [10]: 488 | Population Apoptotic (%) [11]: 49% | Population Fragmented Nuclei (%) [11]: 16% | Population Healthy Nuclei (%) [11]: 49% | Population Hoechst High Intensity Objects (%) [11]: 14% | Population Membrane Permeable-Phenotype (%) [11]: 7% | Population Mitochondria Different-Phenotype (%) [11]: 29% | Population Mitotic Cells (%) [11]: 50% | Population Normal (%) [11]: 85% | Population Pyknosed Nuclei (%) [11]: 33% | Population Tubulin-Different-Phenotype (%) [11]: 34% | Total Cell Count [11]: 261 | Population Apoptotic (%) [12]: 65% | Population Healthy Nuclei (%) [12]: 75% | Population Hoechst High Intensity Objects (%) [12]: 2% | Population Membrane Permeable-Phenotype (%) [12]: 6% | Population Mitochondria Different-Phenotype (%) [12]: 19% | Population Mitotic Cells (%) [12]: 34% | Population Normal (%) [12]: 97% | Population Pyknosed Nuclei (%) [12]: 8% | Population Tubulin-Different-Phenotype (%) [12]: 36% | Total Cell Count [12]: 334

CCOC(=O)Nc1cc(-c2ccc(C)c(NS(C)(=O)=O)c2)nn2c(C)nnc12
Population Apoptotic (%) [1]: 18% | Population Fragmented Nuclei (%) [1]: 13% | Population Healthy Nuclei (%) [1]: 68% | Population Hoechst High Intensity Objects (%) [1]: 9% | Population Membrane Permeable-Phenotype (%) [1]: 3% | Population Mitochondria Different-Phenotype (%) [1]: 3% | Population Mitotic Cells (%) [1]: 81% | Population Normal (%) [1]: 90% | Population Pyknosed Nuclei (%) [1]: 17% | Population Tubulin-Different-Phenotype (%) [1]: 2% | Total Cell Count [1]: 561 | Population Apoptotic (%) [2]: 12% | Population Fragmented Nuclei (%) [2]: 10% | Population Healthy Nuclei (%) [2]: 87% | Population Hoechst High Intensity Objects (%) [2]: 2% | Population Membrane Permeable-Phenotype (%) [2]: 0% | Population Mitochondria Different-Phenotype (%) [2]: 6% | Population Mitotic Cells (%) [2]: 87% | Population Normal (%) [2]: 97% | Population Pyknosed Nuclei (%) [2]: 2% | Population Tubulin-Different-Phenotype (%) [2]: 0% | Total Cell Count [2]: 1857 | Population Apoptotic (%) [3]: 44% and 28% | Population Fragmented Nuclei (%) [3]: 19% and 8% | Population Hoechst High Intensity Objects (%) [3]: 12% and 6% | Population Membrane Permeable-Phenotype (%) [3]: 0% and 2% | Population Mitotic Cells (%) [3]: 55% and 71% | Population Normal (%) [3]: 88% and 93% | Total Cell Count [3]: 275 and 719 | Population Apoptotic (%) [4]: 4% and 3% | Population Fragmented Nuclei (%) [4]: 16% | Population Healthy Nuclei (%) [4]: 79% and 50% | Population Hoechst High Intensity Objects (%) [4]: 3% and 4% | Population Mitochondria Different-Phenotype (%) [4]: 6% and 8% | Population Mitotic Cells (%) [4]: 95% and 96% | Population Normal (%) [4]: 96% and 95% | Population Tubulin-Different-Phenotype (%) [4]: 1% | Population Apoptotic (%) [5]: 13% | Population Fragmented Nuclei (%) [5]: 11% | Population Healthy Nuclei (%) [5]: 78% | Population Hoechst High Intensity Objects (%) [5]: 7% | Population Membrane Permeable-Phenotype (%) [5]: 4% | Population Mitochondria Different-Phenotype (%) [5]: 2% | Population Mitotic Cells (%) [5]: 86% | Population Normal (%) [5]: 92% | Population Pyknosed Nuclei (%) [5]: 9% | Population Tubulin-Different-Phenotype (%) [5]: 0% | Total Cell Count [5]: 702 | Population Apoptotic (%) [6]: 6% | Population Fragmented Nuclei (%) [6]: 32% | Population Healthy Nuclei (%) [6]: 65% | Population Hoechst High Intensity Objects (%) [6]: 4% | Population Membrane Permeable-Phenotype (%) [6]: 0% | Population Mitochondria Different-Phenotype (%) [6]: 1% | Population Mitotic Cells (%) [6]: 93% | Population Normal (%) [6]: 95% | Population Pyknosed Nuclei (%) [6]: 2% | Total Cell Count [6]: 3024 | Population Apoptotic (%) [7]: 42% and 17% | Population Fragmented Nuclei (%) [7]: 16% and 17% | Population Healthy Nuclei (%) [7]: 34% and 77% | Population Hoechst High Intensity Objects (%) [7]: 9% and 6% | Population Membrane Permeable-Phenotype (%) [7]: 1% and 6% | Population Mitotic Cells (%) [7]: 57% and 82% | Population Normal (%) [7]: 90% and 93% | Population Tubulin-Different-Phenotype (%) [7]: 1% and 2% | Population Healthy Nuclei (%) [8]: 68% and 53% | Population Hoechst High Intensity Objects (%) [8]: 2% and 5% | Population Mitochondria Different-Phenotype (%) [8]: 1% | Population Mitotic Cells (%) [8]: 98% and 95% | Population Normal (%) [8]: 97% and 94% | Population Apoptotic (%) [11]: 38% | Population Fragmented Nuclei (%) [11]: 19% | Population Healthy Nuclei (%) [11]: 48% | Population Hoechst High Intensity Objects (%) [11]: 11% | Population Membrane Permeable-Phenotype (%) [11]: 1% | Population Mitochondria Different-Phenotype (%) [11]: 4% | Population Mitotic Cells (%) [11]: 61% | Population Normal (%) [11]: 88% | Population Pyknosed Nuclei (%) [11]: 32% | Population Tubulin-Different-Phenotype (%) [11]: 1% | Total Cell Count [11]: 380 | Population Apoptotic (%) [12]: 4% | Population Fragmented Nuclei (%) [12]: 9% | Population Healthy Nuclei (%) [12]: 83% | Population Hoechst High Intensity Objects (%) [12]: 2% | Population Mitochondria Different-Phenotype (%) [12]: 0% | Population Mitotic Cells (%) [12]: 95% | Population Normal (%) [12]: 97% | Population Pyknosed Nuclei (%) [12]: 7% | Population Tubulin-Different-Phenotype (%) [12]: 0% | Total Cell Count [12]: 566
